{"data": "Assay results from different studies", "target": "Cytochrome P450 2D6 (CYP2D6, Homo sapiens, UniProt P10635)", "read-out": "enzyme activity", "mode": "inhibitor", "note": "Protocols differ between the studies behind these lines."}
{"SMILES": "Cc1cc(C)c2c(c1)[C@@H](N(Cc1cc(C(F)(F)F)cc(C(F)(F)F)c1)c1nnn(C)n1)CCCN2C[C@H]1CC[C@H](C(=O)O)CC1", "species": "human", "sample": "liver microsomes", "pH": "pH 7.4", "quantity": "Ki", "result": "2100 nM"}
{"SMILES": "Nc1nc(N)c2nc(C(=O)NCc3ccccc3)cnc2n1", "method": "luciferase", "quantity": "IC50", "result": "204 nM"}
{"SMILES": "Cc1cc2c(F)c(Oc3ncnn4cc(OC[C@@H](C)O)c(C)c34)ccc2[nH]1", "method": "fluorescence", "time": "15 min", "quantity": "IC50", "result": "34700 nM"}
{"SMILES": "O=c1c(O)c(-c2ccc(O)c(O)c2)oc2cc(O)cc(O)c12", "method": "fluorescence", "pH": "pH 7.4", "quantity": "IC50", "result": "650 nM"}
{"SMILES": "Fc1ccc(Nc2c(-c3ccccn3)nc3ccc(C4CC4)cn23)cc1", "quantity": "IC50", "result": "1500 nM"}
{"SMILES": "COc1ccc2c(Cc3ccccc3F)c3[n+](cc2c1OC)CCc1cc2c(cc1-3)OCO2", "quantity": "IC50", "result": "200 nM"}
{"SMILES": "Cc1cc([C@H]2C[C@H]3[C@@H](CF)SC(N)=N[C@@]3(c3ccc(F)cc3F)CO2)on1", "species": "human", "sample": "liver microsomes", "pH": "pH 7.4", "quantity": "IC50", "result": "> 30000 nM"}
{"SMILES": "C=CC(=O)Nc1cc(Nc2nccc(Nc3cc(Cl)c(F)cc3C(C)(C)O)n2)c(OC)cc1N1CC[C@@H](N(C)C)C1", "species": "human", "sample": "liver microsomes", "quantity": "IC50", "result": "6300 nM"}
{"SMILES": "Cc1coc([C@H]2C[C@H]3[C@@H](C)SC(N)=N[C@@]3(c3ccc(F)cc3F)CO2)n1", "species": "human", "sample": "liver microsomes", "pH": "pH 7.4", "quantity": "IC50", "result": "> 30000 nM"}
{"SMILES": "C[C@@H](c1ccc2nccn2c1)n1nnc2ncc(-c3cnn(C)c3)nc21", "species": "human", "sample": "liver microsomes", "pH": "pH 7.4", "quantity": "IC50", "result": "24000 nM"}
{"SMILES": "Nc1nc(N)c2nc(CNc3cccc4ccccc34)cnc2n1", "method": "luciferase", "quantity": "IC50", "result": "832 nM"}
{"SMILES": "NS(=O)(=O)NCCNc1nonc1C(=NO)Nc1ccc(F)c(Br)c1", "method": "fluorescence", "quantity": "IC50", "result": "> 10000 nM"}
